{"data": "Results pooled from the literature", "effect on": "enzyme activity", "action": "inhibitor", "LCK": "Tyrosine-protein kinase Lck (LCK, Homo sapiens, UniProt P06239)", "LCK phosphorylated": "Tyrosine-protein kinase Lck, phosphorylated (LCK, Homo sapiens, UniProt P06239)", "note": "Protocols differ between the studies behind these lines."}
{"Structure (SMILES)": "C[S+]([O-])c1ccc(-c2nc(-c3ccncc3)c(-c3ccc(F)cc3)[nH]2)cc1 (stereo not drawn)", "target": "LCK", "concentration": "0.5 µM", "remaining activity [%]": 95}
{"Structure (SMILES)": "CCN(CC)c1ccc(C2=NNC(=O)CC2C)cc1[N+](=O)[O-] (stereo not drawn)", "target": "LCK phosphorylated", "concentration": "10 µM", "remaining activity [%]": 104}
{"Structure (SMILES)": "CC(C)(O)[C@H]1CC[C@H](Nc2ccc3ncc(-c4cccc(C(F)(F)F)c4)n3n2)CC1", "target": "LCK", "concentration": "1 µM", "remaining activity [%]": 11.1}
{"Structure (SMILES)": "Cc1ccc(NC(=O)c2ccc(C)c(C(F)(F)F)c2)cc1C#Cc1nn(C2CCC(O)CC2)c2ncnc(N)c12 (stereo not drawn)", "target": "LCK phosphorylated", "concentration": "10 µM", "remaining activity [%]": 0}
{"Structure (SMILES)": "FC(F)c1nc2ccccc2n1-c1nc(N2CCOCC2)nc(N2CCOCC2)n1", "target": "LCK", "concentration": "10 µM", "remaining activity [%]": 89}
{"Structure (SMILES)": "Cc1cnc(NC2CCOCC2)nc1-n1cnc(C(=O)NC(CN)c2cc(F)cc(Cl)c2)c1 (stereo not drawn)", "target": "LCK phosphorylated", "method": "radiometric", "concentration": "1 µM", "remaining activity [%]": 109}
{"Structure (SMILES)": "CC(C)(C)c1nc(-c2cccc(NS(=O)(=O)c3c(F)cccc3F)c2F)c(-c2ccnc(N)n2)s1", "target": "LCK", "method": "radiometric", "concentration": "1 µM", "remaining activity [%]": 38}
{"Structure (SMILES)": "O=C(Nc1cnn(-c2csc(C(=O)NC3COC3)c2)c1)Nc1c(F)cccc1Cl", "target": "LCK", "concentration": "5 µM", "remaining activity [%]": 94.2}
{"Structure (SMILES)": "O=c1cc(-c2cccc3c2Sc2ccccc2S3)oc(N2CCOCC2)c1", "target": "LCK", "concentration": "0.5 µM", "remaining activity [%]": 98.1}
{"Structure (SMILES)": "Cc1ccc(C(=O)Nc2ccc(CN3CCN(C)CC3)c(C(F)(F)F)c2)cc1C#Cc1cnc2cccnn12", "target": "LCK", "concentration": "23.5 nM", "remaining activity [%]": 0.8}
{"Structure (SMILES)": "COc1cc2ncnc(Nc3cccc(Cl)c3)c2cc1OC", "target": "LCK", "concentration": "0.5 µM", "remaining activity [%]": 74.9}
{"Structure (SMILES)": "CCCOc1ccc(OC)c(F)c1C(=O)c1ccc(C(=O)N[C@@H]2CNC[C@H]2NC(=O)c2ccc3[nH]ncc3c2)cc1", "target": "LCK phosphorylated", "concentration": "10 µM", "remaining activity [%]": 18}
{"Structure (SMILES)": "N#CCCc1ccc2c(c1)-c1[nH]c3ccc([N+](=O)[O-])cc3c1CC(=O)N2", "target": "LCK", "concentration": "0.5 µM", "remaining activity [%]": 78.2}
{"Structure (SMILES)": "Cc1[nH]c(/C=C2\\C(=O)Nc3ccc(F)cc32)c(C)c1C(=O)N[C@H]1CCN(C(=O)N(C)C)C1", "target": "LCK", "concentration": "0.1 µM", "remaining activity [%]": 87}
{"Structure (SMILES)": "CCN(CC)CCNC(=O)c1c(C)[nH]c(/C=C2\\C(=O)Nc3ccc(Cl)cc32)c1C", "target": "LCK", "concentration": "0.5 µM", "remaining activity [%]": 11.8}
{"Structure (SMILES)": "Cn1c(=O)n(-c2ccc(C(C)(C)C#N)cc2)c2c3cc(-c4cnc5ccccc5c4)ccc3ncc21", "target": "LCK", "concentration": "10 µM", "remaining activity [%]": 54}
{"Structure (SMILES)": "CC(C)N(CCC(=O)c1ccc2ccccc2c1)Cc1ccccc1", "target": "LCK", "concentration": "0.5 µM", "remaining activity [%]": 98.9}
{"Structure (SMILES)": "CC(C)(C)C(=O)c1sc(NC2CCCCC2)nc1N", "target": "LCK", "concentration": "10 µM", "remaining activity [%]": 85}
{"Structure (SMILES)": "COc1cc(Cl)c(C(=O)N[C@@H](CN[C@H]2CC[C@@H](N)CC2)Cc2ccc(C#N)cc2)cc1-c1ccc(CN[C@H](C)c2ccc(C)cc2)o1", "target": "LCK phosphorylated", "concentration": "1 µM", "remaining activity [%]": 85}
{"Structure (SMILES)": "COc1cc(Nc2cnc(C#N)c(O[C@H](C)CN(C)C)n2)ncc1-c1cnn(C)c1", "target": "LCK", "method": "radiometric", "concentration": "10 µM", "remaining activity [%]": 20}
{"Structure (SMILES)": "O=C(Nc1cnn(-c2csc(C(=O)NC3COC3)c2)c1)Nc1ccccc1Cl", "target": "LCK", "concentration": "5 µM", "remaining activity [%]": 99.1}
